Results as given in ChEMBL document CHEMBL4811308, “Design, synthesis and broad spectrum antibreast cancer activity of diarylindoles via induction of apoptosis in aggressive breast cancer cells” (Bioorg Med Chem, 2021).
The source made the active and inactive calls. The calls are words filed in the database; no cut-off is given here.

What was measured:
[1] = system: MDA-MB-231; assay: Induction of cell cycle arrest in human MDA-MB-231 cells assessed as accumulation at G0/G1 phase at 6 uM incubated for 24 hrs by PI staining based flow cytometry analysis (reference value: 23.74 to 46.27 %); format: functional
[2] = system: MDA-MB-231; assay: Induction of cell cycle arrest in human MDA-MB-231 cells assessed as accumulation at G2/M phase at 2 uM incubated for 24 hrs by PI staining based flow cytometry analysis (reference value: 4.35 to 19.56 %); format: functional
[3] = system: MDA-MB-231; assay: Induction of cell cycle arrest in human MDA-MB-231 cells assessed as accumulation at S phase at 6 uM incubated for 24 hrs by PI staining based flow cytometry analysis (reference value: 40.37 to 57.89 %); format: functional
[4] = system: MDA-MB-231; assay: Induction of apoptosis in human MDA-MB-231 cells assessed as late apoptotic cells at 4 uM incubated for 24 hrs by annexin-V-FITC and PI staining based flow cytometry analysis (reference value: 0.28 to 0.84 %); format: functional
[5] = system: MDA-MB-231; assay: Induction of autophagy in human MDA-MB-231 cells at 2 to 4 uM incubated for 24 hrs by MDC staining based fluorescence microscopic analysis; format: functional, cell-based; details: dose 2-4 µM
Procedure, shortened: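 Autophagic vacuoles detected in MDA-MB-231 cells (1 × 10^6) seeded on cover slips for 24 h, then treated 24 h. Cells PBS-washed, stained with 0.05 mM monodansylcadaverine for 30 min in dark at room temperature, washed, and examined by fluorescence microscopy.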

[6] = system: MDA-MB-231; assay: Induction of cell cycle arrest in human MDA-MB-231 cells assessed as accumulation at S phase at 4 uM incubated for 24 hrs by PI staining based flow cytometry analysis (reference value: 40.37 to 57.89 %); format: functional
[7] = system: MDA-MB-231; assay: Induction of apoptosis in human MDA-MB-231 cells assessed as viable cells at 4 uM incubated for 24 hrs by annexin-V-FITC and PI staining based flow cytometry analysis (reference value: 95.27 to 97.16 %); format: functional; details: read-out: Activity
[8] = system: MDA-MB-231; assay: Induction of apoptosis in human MDA-MB-231 cells assessed as early apoptotic cells at 6 uM incubated for 24 hrs by annexin-V-FITC and PI staining based flow cytometry analysis (reference value: 0.28 to 4.68 %); format: functional
Procedure, shortened: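 MDA-MB-231 cells (1 × 10^6) grown 24 h in six-well plates, then treated for 24 h. Cells trypsinized, PBS-washed and stained with Annexin V-FITC/PI in binding buffer for 10 min in the dark at room temperature. Early/late apoptotic fractions quantified by flow cytometry.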

[9] = system: MDA-MB-231; assay: Induction of apoptosis in human MDA-MB-231 cells assessed as viable cells at 2 uM incubated for 24 hrs by annexin-V-FITC and PI staining based flow cytometry analysis (reference value: 95.27 to 97.16 %); format: functional; details: read-out: Activity
[10] = target: Tubulin (Homo sapiens) (UniProt P68371+Q9H4B7+P0DPH7+P68366+Q13509+Q71U36+P04350+Q3ZCM7+P07437+P68363+Q9BQE3+Q6PEY2+Q13885+Q9BVA1+Q9BUF5); assay: Induction of tubulin polymerization (unknown origin) at 10 uM incubated for 1 hr by spectrometric analysis; format: protein-complex assay
[11] = system: 4T1; assay: Antitumor activity against mouse 4T1 cells […] in BALB/c mouse assessed as reduction in tumor growth at 10 to 20 mg/kg, po administered for 21 days and measured on day 21 relative to control; format: functional, organism-based; details: dose 10-20 mg/kg, time 21.0 day
Procedure, shortened: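 Orthotopic syngeneic model: 4T1 cells (7 × 10^5) injected into the mammary fat pad of six-week-old female Balb/c mice; randomized once tumors were measurable (1 week). Compounds in ethanol diluted in PBS, 10 or 20 mg/kg oral gavage daily for 21 days; vehicle controls. Tumor size measured twice weekly; volume = (LW²) × 0.5.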

[12] = system: MDA-MB-231; assay: Induction of cell cycle arrest in human MDA-MB-231 cells assessed as accumulation at G2/M phase at 6 uM incubated for 24 hrs by PI staining based flow cytometry analysis (reference value: 4.35 to 19.56 %); format: functional
[13] = system: MDA-MB-231; assay: Induction of cell cycle arrest in human MDA-MB-231 cells assessed as accumulation at G0/G1 phase at 4 uM incubated for 24 hrs by PI staining based flow cytometry analysis (reference value: 23.74 to 46.27 %); format: functional
[14] = system: MDA-MB-231; assay: Induction of apoptosis in human MDA-MB-231 cells assessed as viable cells at 6 uM incubated for 24 hrs by annexin-V-FITC and PI staining based flow cytometry analysis (reference value: 95.27 to 97.16 %); format: functional; details: read-out: Activity
[15] = system: MDA-MB-231; assay: Cytotoxicity against human MDA-MB-231 cells assessed as reduction in cell viability at 2 to 6 uM incubated for 24 hrs in presence of NAC by MTT assay; format: functional, cell-based; details: dose 2-6 µM
Procedure, shortened: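 MDA-MB-231 cells pretreated 2 h with 10 mM N-acetylcysteine, then exposed to compound for 24 h. Viability by MTT (3 h), formazan in DMSO, absorbance at 540 nm. Three independent experiments, mean ± S.E.M.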

[16] = system: MDA-MB-231; assay: Cytotoxicity against human MDA-MB-231 cells assessed as reduction in cell viability incubated for 24 hrs by MTT assay; format: functional, cell-based; details: MDA-MB-231, 24 h
Procedure, shortened: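 MTT viability: cells seeded at 1 × 10^4/well, grown 24 h, then exposed to a concentration range of compound for 24 h. MTT (5 mg/mL stock) added for 3 h, formazan dissolved in DMSO, absorbance read at 540 nm.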

[17] = target: T1, Estrogen receptor (Homo sapiens) (UniProt P03372); assay: Transactivation of ERalpha (unknown origin) transfected in human MDA-MB-231 cells at 1 uM by dual luciferase receptor assay; format: cell-based
T1 sequence (whole entry): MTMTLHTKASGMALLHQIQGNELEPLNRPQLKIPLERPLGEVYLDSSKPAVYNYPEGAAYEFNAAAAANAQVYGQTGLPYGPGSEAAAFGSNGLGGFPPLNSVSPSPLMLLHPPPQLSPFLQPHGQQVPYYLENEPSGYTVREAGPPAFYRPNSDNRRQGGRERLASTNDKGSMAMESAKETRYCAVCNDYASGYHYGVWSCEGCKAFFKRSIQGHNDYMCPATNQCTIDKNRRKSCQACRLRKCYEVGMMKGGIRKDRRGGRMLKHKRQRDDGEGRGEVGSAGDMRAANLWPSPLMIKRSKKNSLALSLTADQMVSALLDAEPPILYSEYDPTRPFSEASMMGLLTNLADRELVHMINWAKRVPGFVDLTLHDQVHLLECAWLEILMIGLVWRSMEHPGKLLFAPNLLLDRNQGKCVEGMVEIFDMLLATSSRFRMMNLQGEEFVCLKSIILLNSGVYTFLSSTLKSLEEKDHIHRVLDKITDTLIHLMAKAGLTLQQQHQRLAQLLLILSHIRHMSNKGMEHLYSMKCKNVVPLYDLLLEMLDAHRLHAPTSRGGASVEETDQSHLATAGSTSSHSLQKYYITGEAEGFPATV
Procedure, shortened: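 MDA-MB-231 cells grown to 80-90% confluency, transfected with 500 ng of ERα (pSG5 mERα) or ERβ (pSG5-hERβ) expression vector plus pRL-SV40 Renilla for normalization, then reseeded. Cells incubated with E2 (100 nM), compound at 1 µM, or tamoxifen at 1 µM. Dual luciferase readout reported as percent normalized RLU, triplicate experiments with three replicates each.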

SMILES | Activity [1] [%] | Activity [2] [%] | Activity [3] [%] | Activity [4] [%] | Activity [5] | Activity [6] [%] | viability at 4 µM [7] [%] | Activity [8] [%] | viability at 2 µM [9] [%] | Activity [10] | Activity [11] | Activity [12] [%] | Activity [13] [%] | viability at 6 µM [14] [%] | Activity [15] | IC50 [16] [µM] | Activity [17]
CCN(CC)CCOc1ccc(Cc2c(-c3cc(OC)c(OC)c(OC)c3)n(Cc3ccc(OCCN(CC)CC)cc3)c3ccc(OC)cc23)cc1 | 57.6 | 10.07 | 36.56 | 14.66 | Active | 38.03 | 77.9 | 14.01 | 88.2 | Active | Active | 5.84 | 53.87 | 69.7 | inactive | 2.34 | inactive
COc1ccc2c(c1)c(Cc1ccc(OCCN3CCCCC3)cc1)c(-c1cc(OC)c(OC)c(OC)c1)n2Cc1ccc(OCCN2CCCCC2)cc1 | 59.19 | 12.45 | 29.41 | 26.25 | Active | 29.41 | 56 | 17.19 | 81.5 | Active | Active | 8.91 | 55.16 | 44.6 | inactive | 2.42 | inactive
COc1ccc2c(c1)c(Cc1ccc(OCCN(C)C)cc1)c(-c1cc(OC)c(OC)c(OC)c1)n2Cc1ccc(OCCN(C)C)cc1 | 64.37 | 0.79 | 35.63 | 20.05 | Active | 38.65 | 58.3 | 39.6 | 80.7 | Active | Active | 0 | 61.13 | 36.2 | inactive | 3.78 | inactive
COc1ccc2c(c1)c(Cc1ccc(OC(C)CN(C)C)cc1)c(-c1cc(OC)c(OC)c(OC)c1)n2Cc1ccc(OC(C)CN(C)C)cc1 (stereo not drawn) | 49.36 | 12.85 | 42.27 | 15.18 | Active | 40.83 | 53.2 | 20.52 | 72.5 | Active | Active | 8.37 | 46.54 | 45.8 | inactive | 3.88 | inactive
